Screening data as filed in PubChem BioAssay.
A selection: hits, their analogues and other compounds. The true share with any hit is near 12%.
Lmaj promast – inhibitors of Leishmania major promastigote growth; 200,000 compounds, 9% hits; inhibition, % at 10 µM; Leishmania major promastigotes, resazurin fluorescence viability; in the data active = inhibition above about 50%;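 also: promastigotes grown with compound for 44 hours at 28 °C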
WT yeast gro inh – growth inhibition of WT yeast, mitochondrial fusion screen | mitochondrial fusion phenotypic screen, WT strain | inhibition, % at 10 µM | 190,000 compounds, 2.1% hits | AID 1362; in the data active = inhibition above about 58%; tested in S. cerevisiae
ROMK primary – modulators of human ROMK potassium channel; P48048; Tet-inducible ROMK, thallium flux fluorescence; actives lie on both sides; B-score at 10 µM; 130,000 compounds, 2% hits; AID 1918;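 active = signal ratio slope over the read window, or its plate-corrected B-score, at least 3 SD from the plate mean, either direction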;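 also: B-score of the F/F0 ratio slope over 7 to 12 s after thallium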
Cl transport mod – modulators of human KCC2 chloride dependent transport. AID 1456. 190,000 compounds, 2.2% hits. B-score of Tl+ flux slope (higher = more flux/activation; lower = inhibition) at 10 µM. KCC2 cells, thallium flux FluoZin-2 fluorescence;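 active = thallium flux slope and its plate-corrected score both differing from the plate sample mean at a set confidence after two filtering rounds, in either direction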;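 also: slope of fluorescence scaled to starting intensity during 10 to 20 s after thallium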
Diaph inh CS – counter-screen for diaphorase-based assays: diaphorase inhibitors and chemical oxidizers | diaphorase resazurin-to-resorufin fluorescence, NADH, 16 min; bacterial (C. kluyveri) enzyme, not human | inhibition, % at 20 µM | 190,000 compounds, 0.69% hits | AID 1217;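 active = primary screen inhibition at 20 µM above a set limit, cut at about 50% in these data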;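 also: plate controls were DMSO with full reaction for no effect and wells lacking NADH for full effect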
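Assay system: diaphorase enzyme from Clostridium kluyveri; Input: enzyme working solution with 0.14 U/mL diaphorase; Timing: 16 min at room temperature; Technique: resorufin fluorescence, excitation 544 nm, emission 590 nm; Benchmarks: positive control minus NADH, DMSO neutral control.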
Diaph act CS – diaphorase activation or chemical reduction counter-screen | Diaphorase/resazurin coupled assay, resorufin fluorescence, 16 min; hits give high values; 1 = vehicle wells, 0 = NADH-free wells | activation factor at 20 µM | 190,000 compounds, 0.005% hits | AID 1229;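 active = diaphorase activity raised at least twofold by the compound at 20 µM; inactive = activation factor below 2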
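Assay system: Purified diaphorase enzyme from Clostridium kluyveri | Amount: Enzyme 0.07 U/mL final | Dosing: Compound 20 µM once, DMSO 1% | Timing: 16 min reaction at room temperature | Detection: Fluorescence, excitation 544 nm and emission 590 nm | Evaluation: Higher resorufin formation from activation or reduction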
An asterisk follows results filed as active; / = no result shown.

SMILES	Lmaj promast	WT yeast gro inh	ROMK primary	Cl transport mod	Diaph inh CS	Diaph act CS
Clc1ccc(C2=Nn3c(nnc3-c3n[nH]c4c3CCC4)SC2)cc1	58.1*	29.3	/	1.55	36.0	0.6
O=C(Nc1cccc(S(=O)(=O)N2CCCCC2)c1)c1ccc2ccccc2n1	10.0	21.2	-0.348	-0.577	21.1	0.8
CCC(C)NC(=O)Cn1cc(S(=O)(=O)N2CCN(c3ccccc3F)CC2)c2ccccc2c1=O (stereo not given)	-2.9	-7.2	-1.59	-1.58	21.8	0.8
CCN(CC)S(=O)(=O)c1ccc(N2CCOCC2)c(NC(=O)C(C)(C)C)c1	/	/	/	-0.333	/	/
CCOC(=O)c1ccc(NC(=O)c2ccc(CN3CCOCC3)cc2)cc1	84.1*	25.9	-2.07	0.312	2.1	1
Cc1nc(-c2cccc(NS(=O)(=O)c3cccc4ccccc34)c2)cs1	6.4	61.9*	0.0418	/	28.2	0.7
O=C(NCc1ccccc1)NC1(C(=O)N2CCN(c3ccccc3)CC2)CCCCC1	53.9*	-17.4	/	/	26.1	0.7
Cc1ccc(C(C)(C)C)c(OCCN2CCCC2)c1	4.4	10.2	0.101	0.604	13.8	0.9
CCN(CC)S(=O)(=O)c1ccc(N2CCOCC2)c(NC(=O)COc2ccc(C#N)cc2)c1	/	/	/	1.32	/	/
Cc1ccc(C)c(N2CCN(C(=O)CCn3c(=S)[nH]c4cc5c(cc4c3=O)OCO5)CC2)c1	7.6	23.2	/	2.01	26.8	0.7
S=C1SCN(Cc2cccnc2)CN1Cc1ccccc1	71.9*	-11.8	0.311	-0.232	-7.7	1.1
Cc1nccc2[nH]c(=O)c(C(=O)NC3CCCCC3C)cc12 (stereo not given)	99.0*	2.3	/	-0.619	17.4	0.8
Cc1ccc(Cl)cc1N1CCN(Cc2cc(=O)n3ccsc3n2)CC1	4.5	10.1	-1.47	/	-8.4	1.1
COCCCNCCCOc1ccc(Cl)cc1C(C)(C)C	100.3*	30.1	-0.845	0.0356	2.0	1
COc1ccc(C/C(N)=N/OC(C)=O)cc1OC	41.6	3.3	1.23	0.381	8.6	0.9
COc1ccc(C(C(=O)OC(C)CN(C)C)c2ccccc2)cc1 (stereo not given)	-6.3	2.8	/	-0.5	5.9	0.9
COc1ccc(S(=O)(=O)Nc2cccc(F)c2)cc1C	65.4*	17.6	-0.819	-0.359	13.8	0.9
Cc1noc(NC(=O)c2ccccc2C(F)(F)F)c1C#N	-3.0	-8.4	0.0106	-0.00858	-0.4	1
Cc1ccc(C(=O)/C=C\C(=O)c2ccc(C)cc2)cc1	100.5*	69.7	-1.17	0.972	12.3	0.9
OCCN1CCN(CC(O)COc2ccc(-c3ccccc3)cc2)CC1 (stereo not given)	95.7*	40.5	-0.922	0.457	9.1	0.9
Cc1nc(C)c(-c2nnc(-c3ccc(C(C)(C)C)cc3)o2)cc1C(=O)NN	-1.4	3.3	-1.18	-1.24	4.8	1
Cc1cccc(NCCC(=O)c2ccc([N+](=O)[O-])cc2)c1C	93.1*	-3.7	0.112	-0.271	-1.9	1
Cc1cc(=O)[nH]c(SCc2cccc3cccnc23)n1	-2.0	-15.1	-0.877	0.253	2.4	1
CC[n+]1c(P(=O)([O-])c2ccccc2)[nH]c2ccccc21	-0.5	13.0	/	/	12.6	0.9
CCCCCCOC(=O)C(C#N)c1nc2ccccc2nc1N1CCN(C)CC1 (stereo not given)	54.4*	2.0	/	-0.7	-2.0	1
SMILES	Lmaj promast	WT yeast gro inh	ROMK primary	Cl transport mod	Diaph inh CS	Diaph act CS
CC(C)CC(=O)N1CCN(S(C)(=O)=O)CC1	-6.3	-9.5	/	6.37*	11.7	0.9
O=C(NCC1CCCO1)c1ccc(NS(=O)(=O)c2cccs2)cc1 (stereo not given)	/	/	/	0.841	/	/
CC(=O)c1cccc(Nc2cc(C)nc3c(C)cc(C)cc23)c1	100.4*	-28.1	-0.953	-1.73	-4.2	1
CN(C)c1ccc(-c2noc(C3CCN(S(=O)(=O)c4cccc(Cl)c4)CC3)n2)cc1	32.0	5.6	/	0.244	18.6	0.8
FC(F)(F)c1cc(Sc2ccccc2)nc(-c2ccccn2)n1	2.8	64.8*	/	-0.849	9.6	0.9
O=C(Nc1ccc2nc(-c3ccco3)c(-c3ccco3)nc2c1)NC1CC1	-0.7	-11.0	0.573	-0.11	79.7*	0.2
Cc1ccc(C(=O)N/N=C(/CC(=O)c2cccs2)C(F)(F)F)cc1	13.1	44.1	/	63.5*	12.9	0.9
Cc1ccc(CNCc2cccnc2)s1	66.1*	-23.4	0.922	-0.017	7.3	0.9
Cc1cccc(NC(=O)c2csnn2)n1	17.6	-6.1	-0.809	0.0115	-0.3	1
O=C(c1ccc(COc2ccccc2Br)cc1)N1CCCCC1	69.8*	1.7	-2.21	-1.42	9.3	0.9
COc1ccc(OC)c(S(=O)(=O)Nc2ccccc2C)c1	5.5	11.6	/	2.21	19.8	0.8
COc1cc(CN(C2CCCCC2)S(=O)(=O)c2ccc(S(=O)(=O)N(C)C3CCCCC3)cc2)cc(OC)c1OC	92.9*	-11.8	-0.46	0.76	17.7	0.8
CN(CC(O)COC(c1ccccc1)c1ccccc1)C1CCCCC1 (stereo not given)	18.5	12.7	-1.02	0.241	2.7	1
COc1ccccc1-c1c(C#N)c(N)nc2c1CCc1ccccc1-2	86.8*	67.0*	-0.576	-0.191	26.8	0.7
COc1ccc(NS(=O)(=O)c2cc(NC(=O)CNC(=O)c3ccc(C)s3)ccc2Cl)cc1	84.1*	17.1	/	-0.655	24.8	0.8
N=c1n(CCN2CCCCC2)c2ccccc2n1CC(O)COc1ccccc1 (stereo not given)	100.5*	-20.8	/	0.868	1.6	1
CC(C)C12CN3CC(C(C)C)(CN(C1)C3c1ccccc1)C2O (stereo not given)	-5.1	0.3	/	1.34	23.8	0.8
Cc1cccc2nc(-c3ccco3)c(Nc3ccccc3)n12	21.5	7.5	0.338	0.24	11.0	0.9
CCN1C(=O)/C(=C/N(C(C)=O)c2ccccc2)N(c2ccccc2)C1=S	20.8	15.8	-3.81*	/	14.5	0.9
CCC(=O)c1c[nH]c(C(=O)NCCCn2ccnc2)c1	1.7	-3.1	/	/	12.9	0.9
CCN(CC)S(=O)(=O)c1cc(NC(=O)C(CC(C)C)NC(N)=O)ccc1C (stereo not given)	-1.9	-4.3	0.226	-1.19	10.8	0.9
CC1CCN(C(=O)c2ccc(NS(=O)(=O)c3cccc4cccnc34)cc2)CC1	/	/	0.0385	-0.0329	/	/
Cc1csc(C(=O)O)c1-n1cccc1	-5.1	-3.9	/	/	-1.3	1
Cc1nonc1OCCNc1ccc([N+](=O)[O-])cc1	-7.0	-3.4	-1.02	0.412	7.3	0.9
CCOC(=O)CN1C(=N)N(c2nc(NC(C)C)nc(NC(C)C)n2)CC1=O	-3.4	-12.4	/	0.0885	13.4	0.9
Cc1ccc(-n2c(C)n[nH]c2=S)cc1C	-4.8	5.3	/	-0.644	2.9	1
